Measured values taken from ChEMBL document CHEMBL1152768, “4-Benzyloxy-gamma-sultone derivatives: discovery of a novel family of non-nucleoside inhibitors of human cytomegalovirus and varicella zoster virus” (J Med Chem, 2009).
The source made the active and inactive calls. No cut-off for these calls is given here.

Tests used:
[1] = tested on: Human betaherpesvirus 5; test: Antiviral activity against ganciclovir-resistant HCMV AD169 clone 4 infected in HEL cells assessed as inhibition of virus-induced cytopathicity; type: functional, organism-based; details: Human betaherpesvirus 5, AD169, HEL
[2] = tested on: Human betaherpesvirus 5; test: Antiviral activity against cidofovir HCMV AD169 clone 5 infected in human HEL cells assessed as inhibition of virus-induced cytopathicity; type: functional, organism-based; details: Human betaherpesvirus 5, AD169, HEL
[3] = tested on: Human betaherpesvirus 5; test: Antiviral activity against HPMPA-resistant HCMV AD169 clone 2 mutant infected in HEL cells assessed as inhibition of virus-induced cytopathicity; type: functional, organism-based; details: Human betaherpesvirus 5, AD169, HEL
[4] = tested on: Human betaherpesvirus 5; test: Antiviral activity against PMEDAP-resistant HCMV AD169 clone 4 infected in HEL cells assessed as inhibition of virus-induced cytopathicity; type: functional, organism-based; details: Human betaherpesvirus 5, AD169, HEL
[5] = tested on: Human betaherpesvirus 5; test: Antiviral activity against foscarnet-resistant HCMV AD169 clone C infected in HEL cells assessed as inhibition of virus-induced cytopathicity; type: functional, organism-based; details: Human betaherpesvirus 5, AD169, HEL
[6] = tested on: Human betaherpesvirus 5; test: Antiviral activity against wild type HCMV AD169 infected in HEL cells assessed as inhibition of virus-induced cytopathicity; type: functional, organism-based; details: Human betaherpesvirus 5, AD169, HEL
Method in brief: (§1)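 HEL fibroblast cultures infected at 100 PFU input. After 2 h, residual virus was removed and compound-containing medium was added at varying concentrations, in duplicate. Cells were incubated 7 days at 37 °C, ethanol-fixed and Giemsa-stained, and cytopathicity was scored microscopically.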

[7] = tested on: Human betaherpesvirus 5; test: Antiviral activity against acyclovir-resistant HCMV AD169 clone 1 infected in HEL cells assessed as inhibition of virus-induced cytopathicity; type: functional, organism-based; details: Human betaherpesvirus 5, AD169, HEL
[8] = tested on: Human betaherpesvirus 5; test: Antiviral activity against wild type HCMV Davis infected in HEL cells assessed as inhibition of virus-induced cytopathicity; type: functional, organism-based; details: Human betaherpesvirus 5, Davis; method in brief: as §1
[9] = Cytotoxicity against human HEL cells assessed as reduction of growth after 3 days; type: cell-based
Method in brief: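 HEL cells were seeded at 5 × 10³ cells/well and grown 24 h before compound was added at different concentrations. After 3 days at 37 °C, cells were counted with a Coulter counter. CC50, the concentration halving growth relative to untreated controls, was read from plots of cell number (% of control) against concentration.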

[10] = tested on: Human betaherpesvirus 5; test: Antiviral activity against HCMV AD169 infected in human HEL cells assessed inhibition of virus-induced cytopathicity after 7 days postinfection; type: functional, organism-based; details: Human betaherpesvirus 5, AD169, HEL, 168 h
Method in brief: (§2)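 HEL fibroblasts were infected at 100 PFU. After 2 h, residual virus was removed and medium with test compound was added at several concentrations, in duplicate. Cells were incubated 7 days at 37 °C, fixed with ethanol and stained with Giemsa.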

[11] = tested on: Human betaherpesvirus 5; test: Antiviral activity against HCMV Davis infected in human HEL cells assessed inhibition of virus-induced cytopathicity after 7 days postinfection; type: functional, organism-based; details: Human betaherpesvirus 5, Davis, 168 h; method in brief: as §2
[12] = Cytotoxicity against human HEL cells assessed as morphological alteration after 3 days; type: cell-based
Method in brief: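 HEL cultures were examined under the microscope. MCC was recorded as the compound concentration causing a microscopically detectable alteration of normal cell morphology.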

[13] = tested on: Human alphaherpesvirus 3; test: Antiviral activity against thymidine kinase expressing Varicella zoster virus Oka infected in human HEL cells assessed reduction in viral plaque formation; type: functional, organism-based; details: Human alphaherpesvirus 3, Oka
Method in brief: (§3)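 Confluent HEL cell monolayers were inoculated with VZV at 20 PFU per well. Residual virus was removed after 2 h, and compound was added at varying concentrations, in duplicate.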

[14] = tested on: Human alphaherpesvirus 3; test: Antiviral activity against thymidine kinase deficient Varicella zoster virus 07/1 infected in human HEL cells assessed reduction in viral plaque formation; type: functional, organism-based; details: Human alphaherpesvirus 3, HEL; method in brief: as §3
[15] = tested on: Human alphaherpesvirus 3; test: Antiviral activity against Varicella zoster virus YS infected in human HEL cells assessed reduction in viral plaque formation; type: functional, organism-based; details: Human alphaherpesvirus 3, YS
[16] = tested on: Vesicular stomatitis virus; test: Antiviral activity against VSV infected in human HeLa cells; type: functional, organism-based
[17] = tested on: Human alphaherpesvirus 1; test: Antiviral activity against acyclovir-resistant […]-deficient HSV1 infected in human HEL cells; type: functional, organism-based
[18] = tested on: Vesicular stomatitis virus; test: Antiviral activity against VSV infected in human HEL cells; type: functional, organism-based
[19] = tested on: Human alphaherpesvirus 1; test: Antiviral activity against HSV1 KOS infected in human HEL cells; type: functional, organism-based
[20] = tested on: Respiratory syncytial virus; test: Antiviral activity against RSV infected in human HeLa cells; type: functional, organism-based
[21] = tested on: Punta Toro virus; test: Antiviral activity against Punta Toro virus infected in african green monkey Vero cells; type: functional, organism-based
[22] = tested on: Vaccinia virus; test: Antiviral activity against Vaccinia virus infected in human HEL cells; type: functional, organism-based; details: Orthopoxvirus vaccinia
[23] = tested on: Human alphaherpesvirus 2; test: Antiviral activity against HSV2 infected in human HEL cells; type: functional, organism-based
[24] = tested on: Coxsackievirus B4; test: Antiviral activity against Coxsackievirus B4 infected in human HeLa cells; type: functional, organism-based
[25] = tested on: Sindbis virus; test: Antiviral activity against Sindbis virus infected in african green monkey Vero cells; type: functional, organism-based
[26] = tested on: Mammalian orthoreovirus 3; test: Antiviral activity against Reovirus 3 infected in african green monkey Vero cells; type: functional, organism-based
[27] = tested on: Coxsackievirus B4; test: Antiviral activity against Coxsackievirus B4 infected in african green monkey Vero cells; type: functional, organism-based

SMILES | EC50 [1] | EC50 [2] | EC50 [3] | EC50 [4] | EC50 [5] | EC50 [6] | EC50 [7] | EC50 [8] | CC50 at 72 h [9] | EC50 [10] | EC50 [11] | MCC at 72 h [12] | EC50 [13] | EC50 [14] | also measured
Nc1ncnc2c1ncn2C[C@@H](CO)OCP(=O)(O)O | 2.1 µM | 2.1 µM | 1.9 µM | 0.12 µM | 0.036 µM | 0.17 µM | 0.08 µM | 0.2 µM | – | – | – | – | – | – | –
CCC1(Cc2ccccc2)OS(=O)(=O)C=C1OCc1ccc(C)cc1 (racemic) | – | – | – | – | – | – | – | – | 41.5 µM | 7.2 µM | 5.9 µM | ≥ 16 µM | 6.4 µM | 5.9 µM | –
CCC1(Cc2ccccc2)OS(=O)(=O)C=C1OCc1ccc(C(C)(C)C)cc1 (racemic) | – | – | – | – | – | – | – | – | 200 µM | 20 µM | ≥ 5 µM | ≥ 400 µM | 6.4 µM | 7.3 µM | –
CCC1(Cc2ccccc2)OS(=O)(=O)C=C1OCc1ccccc1Cl (racemic) | – | – | – | – | – | – | – | – | 38 µM | > 4 µM | > 4 µM | ≥ 20 µM | 8.7 µM | 10 µM | EC50 [15]: > 5 µM
CCC1(Cc2ccccc2)OS(=O)(=O)C=C1OCc1cccc(Cl)c1 (racemic) | – | – | – | – | – | – | – | – | 50 µM | > 16 µM | 8 µM | ≥ 20 µM | 7.3 µM | 6.7 µM | –
CCC1(Cc2ccccc2)OS(=O)(=O)C=C1OCCc1ccccc1 (racemic) | – | – | – | – | – | – | – | – | 48 µM | 6.9 µM | 9.3 µM | ≥ 20 µM | 5.7 µM | 7.5 µM | Activity [16]: inactive; Activity [17]: inactive; Activity [18]: inactive; Activity [19]: inactive; Activity [20]: inactive; Activity [21]: inactive; Activity [22]: inactive; Activity [23]: inactive; Activity [24]: inactive; Activity [25]: inactive; Activity [26]: inactive; Activity [27]: inactive
CCC1(Cc2ccccc2)OS(=O)(=O)C=C1OCc1ccc(Cl)cc1 (racemic) | 11 µM | 11 µM | 9.9 µM | 12 µM | 9.6 µM | 11 µM | 1.1 µM | 11 µM | > 200 µM | 10.4 µM | 9.7 µM | ≥ 50 µM | 7.6 µM | 5.7 µM | Activity [16]: inactive; Activity [17]: inactive; Activity [18]: inactive; Activity [19]: inactive; Activity [20]: inactive; Activity [21]: inactive; Activity [22]: inactive; Activity [23]: inactive; EC50 [15]: 10 µM; Activity [24]: inactive; Activity [25]: inactive; Activity [26]: inactive; Activity [27]: inactive
CCC1(Cc2ccccc2)OS(=O)(=O)C=C1OCc1ccc(Cl)c(Cl)c1 (racemic) | – | – | – | – | – | – | – | – | 36.7 µM | 6.5 µM | 7.2 µM | ≥ 20 µM | > 3.2 µM | > 3.2 µM | –
CCC1(Cc2ccccc2)OS(=O)(=O)C=C1OCc1ccc(OC)cc1 (racemic) | – | – | – | – | – | – | – | – | > 200 µM | 200 µM | 142 µM | ≥ 200 µM | 120 µM | 106 µM | Activity [16]: inactive; Activity [17]: inactive; Activity [18]: inactive; Activity [19]: inactive; Activity [20]: inactive; Activity [21]: inactive; Activity [22]: inactive; Activity [23]: inactive; Activity [24]: inactive; Activity [25]: inactive; Activity [26]: inactive; Activity [27]: inactive
CCC1(Cc2ccccc2)OS(=O)(=O)C=C1OCc1ccc(Br)cc1 (racemic) | – | – | – | – | – | – | – | – | 171 µM | 10 µM | 6 µM | 80 µM | 8.3 µM | 6.3 µM | –
Nc1nc2c(ncn2COCCO)c(=O)[nH]1 [ACYCLOVIR] | – | – | – | – | – | 15 µM | – | – | 733 µM | – | – | > 200 µM | 1.1 µM | 72 µM | –
Nc1ccn(C[C@@H](CO)OCP(=O)(O)O)c(=O)n1 [CIDOFOVIR] | 0.74 µM | 1 µM | 0.55 µM | 0.092 µM | 0.045 µM | 0.076 µM | 0.095 µM | 0.069 µM | 74 µM | 0.3 µM | 0.5 µM | > 150 µM | – | – | –
O=C(O)P(=O)(O)O [FOSCARNET] | 20 µM | 11 µM | 13 µM | 63 µM | 95 µM | 13 µM | 35 µM | 11 µM | – | – | – | – | – | – | –
Nc1nc2c(ncn2COC(CO)CO)c(=O)[nH]1 [GANCICLOVIR] | 4.3 µM | 4 µM | 1.2 µM | 3.5 µM | – | 0.7 µM | 0.69 µM | 0.66 µM | 134 µM | – | 3.6 µM | > 400 µM | – | – | –
Nc1nc(N)c2ncn(CCOCP(=O)(O)O)c2n1 [PMEDAP] | 1.9 µM | 3.5 µM | 0.82 µM | 37 µM | 25 µM | 8.4 µM | > 50 µM | 7.7 µM | – | – | – | – | – | – | –
